Screening results (PubChem)
The sample as a whole holds a higher share of hits than the screen did.
Yeast lifespan up: yeast lifespan extension; S. cerevisiae growth with nicotinamide, OD615; deaD strain in restrictive glucose medium; inhibition of the nicotinamide effect, % at 10 µM; hit rate 0.68% among 130,000; AID 775;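 active = inhibition above a set limit, placed 3 SD over the median of all compounds, cut at about 26% in these data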
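Buffer or medium: CSMM-D glucose medium, restrictive; test system: modified budding yeast, DeaD strain; compound: single dose 10 µM compound, 0.25% DMSO; schedule: culture preincubation 4 h, compound exposure 48 h, both 30 °C; detection: optical density (absorbance) at 615 nm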
PostGolgi ctrl: growth of the yeast control strain, post-Golgi counter-screen; efflux-deficient yeast background strain, growth absorbance A615, 16 h; hit rate 5% among 98,000; inhibition, % at 10 µM; AID 738
PostGolgi yeast: growth inhibition of a yeast mutant, post-Golgi transport screen; inhibition, % at 10 µM; post-Golgi transport phenotypic cell assay; AID 739; hit rate 0.9% among 98,000;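 also: yeast cells grown in 1536-well plates; yeast grown about 18 h at 30C before absorbance read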
BB579 growth dn: chemicals that inhibit yeast BB579 growth in restrictive medium (lifespan-shortening candidates); S. cerevisiae BB579 growth, OD615, 48 h; inhibition, % at 10 µM; hit rate 0.51% among 140,000; AID 804;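 active = inhibition above a set limit, 3 SD over the mean compound inhibition, cut at about 44% in these data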
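Test system: DeaD yeast strain BB579 / Buffer or medium: restrictive glucose-based CSMM-D medium / Doses: single 10 µM dose / Schedule: 4 h cell preincubation, 48 h compound exposure, 30 °C humidified / Technique: culture absorbance at 615 nm / Controls: amphotericin B positive control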
Hits are given with their value; n = inactive; x = no result given. Rule as the data show it, unless noted: active = inhibition above about 30%; inactive = the rest.

SMILES | Yeast lifespan up | PostGolgi ctrl | PostGolgi yeast | BB579 growth dn
CCc1ccccc1N(C1=NCCCS1)S(=O)(=O)c1ccc(C(C)(C)C)cc1 | n | x | x | n
O=C(c1nn(Cc2ccccc2)c(=O)c2ccccc12)N1CCc2ccccc2C1 | n | 57 | n | n
Nc1nc(-c2cccnc2)nc(N2CCCCC2)n1 | n | n | n | n
COc1ccc(/C=C/C(=O)OCC(=O)Nc2ccc(Cl)c(S(=O)(=O)N(C)C)c2)cc1OC | n | x | x | n
O=C(COc1ccc(S(=O)(=O)NC2CCCCC2)cc1Cl)N1CCN(c2ccccc2)CC1 | n | n | n | n
Cc1nc(-c2cccc(NS(=O)(=O)c3cccc4ccccc34)c2)cs1 | n | 63 | n | n
Cc1cc(CCCCCCCCc2cc(C)cc(=O)o2)oc(=O)c1 | n | x | x | n
CNC(=O)C12CCC(C)(c3nc4cc(C)c(C)cc4nc31)C2(C)C (centres undefined) | n | n | n | n
C=C(C)COc1ccc(-c2[nH]ncc2-c2ccccc2OC)c(O)c1 | n | 52 | 54 | 90
C=C(C)CNC(=S)NNC(=O)c1ccc(Br)cc1 | n | x | x | n
Nc1cc(C(=O)OCC(=O)NCc2ccco2)ccc1Cl | n | n | n | n
Cc1ccc(C)c(OCCCCn2cnc3ccccc3c2=O)c1 | n | n | n | n
COc1ccc(OC)c(C(=O)CSc2nccc(-c3ccc(Br)cc3)n2)c1 | n | n | n | n
Cc1ccc(S(=O)(=O)N(C)CC(O)Cn2c3ccccc3c3ccccc32)cc1 (centres undefined) | n | 80 | n | n
O=C(Nc1ccc(N2CCN(C(=O)c3ccc(Cl)cc3)CC2)cc1)c1ccc(Br)o1 | n | 54 | n | n
CCCCOc1ccc(C(=O)NNC(=S)NC(=O)CC)cc1 | n | x | x | 48
Cn1c(SCC(=O)N2c3ccccc3CCc3ccccc32)nnc1-c1ccc(O)cc1 | n | x | x | n
COC(=O)c1cc(OC)c(OC)cc1NC(=O)CC1CCCCC1 | n | 41.9 | n | n
CSc1nsc(SC)c1NC(=O)OCC1CCCO1 (centres undefined) | n | n | n | n
Cn1c(=O)c2c(=O)cc(NNC(=O)C(C)(C)C)[nH]c2n(C)c1=O | 28 | n | n | n
N#Cc1c(-c2ccc(Br)cc2)cc(-c2cccnc2)nc1N | n | x | x | n
CC1CN=C2C(C(=O)Nc3ccccc3)=C(O)CC(c3ccccc3)N21 (centres undefined) | n | x | x | n
CCOC(=O)C1=C(N)N2C(=O)C(C)SC2=C(C(=O)OC)C1c1ccccc1OC (centres undefined) | n | 75 | 110 | n
O=C(CNC1CCCCCC1)c1cccs1 | n | x | x | n
O=C(c1cc(-c2ccccn2)nc2ccc(Br)cc12)N1CCc2ccccc2C1 | n | 71 | n | n
SMILES | Yeast lifespan up | PostGolgi ctrl | PostGolgi yeast | BB579 growth dn
O=c1c2cc(N3CCOCC3)ccc2[nH]c(=S)n1Cc1ccc(Cl)cc1 | n | 40 | n | n
O=C1ON=C(c2ccccc2)/C1=C/c1ccc(-c2ccccc2[N+](=O)[O-])o1 | 42 | x | x | n
CCOC(=O)C1CCN(C(c2cc3c(C)ccc(C)c3[nH]c2=O)c2nnnn2C2CCCCC2)CC1 (centres undefined) | n | 30 | n | n
S=C(NCc1ccco1)Nc1ccc(Cl)cc1Cl | n | x | x | n
Cc1ccccc1/C(N)=N/O | n | x | x | n
Oc1ccc(NCc2ccccc2OCc2ccccc2F)cc1 | 27 | n | n | n
Cn1c(=O)c2c(SCC(=O)N3CCCc4ccccc43)nc(CC(C)(C)C)nc2n(C)c1=O | n | n | n | n
N/C(Cc1ccc([N+](=O)[O-])cc1)=N\OC(=O)C(c1ccccc1)c1ccccc1 | n | 33 | n | n
CCS(=O)(=O)CCSc1nc2ccccc2o1 | n | n | n | n
O=C(CCNC(=O)c1ccc(Cl)cc1)Nc1c(F)c(F)cc(F)c1F | n | x | x | n
Clc1ccccc1CSc1nncn1NC/C=C/c1ccccc1 | n | x | x | n
COc1ccc(Br)cc1/C=N/NC(=O)c1nc(-c2ccccc2)n2c1CCCCC2 | n | 36.2 | n | n
N/C(Cc1ccc([N+](=O)[O-])cc1)=N\OC(=O)c1ccccc1Br | n | x | x | n
CC(C)OCCCNC(=O)CCN1C(=O)COc2ccccc21 | n | n | n | n
COC(=O)c1ccc(N2CCCCC2)c(NS(=O)(=O)c2ccc(C)cc2)c1 | n | 30 | n | n
CCCCC1CC1C(=O)Nc1ccc(OC)c(OC)c1 (centres undefined) | n | 37 | n | n
O=C(Nc1nnc(-c2ccccc2Cl)o1)c1cccnc1 | 34 | n | n | n
CC(C)n1c(C(=O)OCC(=O)NCc2ccc3c(c2)OCO3)cc2occc21 | n | n | n | n
C=CCn1c(CCC(=O)Nc2ccc(C)c(Cl)c2)nnc1SCC(=O)Nc1ccccc1C | n | n | n | n
CCn1c(SCC(=O)c2ccccc2)nc2c(c1=O)SC(C)C2 (centres undefined) | n | n | n | n
CCOc1ccc(Br)cc1C1C(C(=O)OC)=C(N)Oc2cc(N(C)C)ccc21 (centres undefined) | n | 31 | n | n
CCCCC(=O)Nc1nc2ccc3nc(C)sc3c2s1 | n | 45 | n | n
CCCCCn1c(=NC(=O)c2ccco2)c(C(=O)OCC)cc2c(=O)n3ccccc3nc21 | n | 33 | n | n
Cc1ccc(N2CCN(CC(O)COC3CCCCC3)CC2)cc1 (centres undefined) | n | n | n | n
CC(=O)N1N=C(c2ccc(C)cc2)OC1c1ccc(C)cc1 (centres undefined) | n | 34 | n | n
SMILES | Yeast lifespan up | PostGolgi ctrl | PostGolgi yeast | BB579 growth dn
COc1ccc2c(c1)c(C(=O)CN1CCC(C(N)=O)CC1)c(C)n2C | n | n | n | n
COc1ccc(OC)c(-c2cc(C(=O)N3CCN(c4ncccn4)CC3)c3ccccc3n2)c1 | n | n | n | n
CCOC(=O)N1CCC(N(C(=O)Nc2ccc(CC)cc2)C(C)CC)CC1 (centres undefined) | n | 30 | n | n
CCN(CC)S(=O)(=O)c1cnccc1N1CCN(c2cccc(Cl)c2)CC1 | n | x | x | n
CC(C)(C)c1ccc(S(=O)(=O)CC(O)CSc2nc3c(cc2C#N)CCCC3)cc1 (centres undefined) | n | n | n | n
N/C(Cc1ccc([N+](=O)[O-])cc1)=N\OC(=O)CC1CCCCC1 | n | x | x | n
COC(=O)c1cccc(NC(=O)C2COc3ccccc3O2)c1C (centres undefined) | x | x | x | n
Cc1cc2cc(C)c3nnc(SCC(=O)N4CCCc5ccccc54)n3c2cc1C | n | 30.2 | n | n
CCC(=O)Oc1ccc2ccccc2c1CNC(=O)c1ccccc1 | n | x | x | n
O=C(COc1ccccc1)N1CCN(c2ncnc3c2cnn3-c2ccccc2)CC1 | n | n | n | n
CCOc1ccc(C(=O)CC(=O)C(=O)NCCc2ccc(OC)c(OC)c2)cc1 | n | x | x | n
COc1cc2c(cc1OC)CN(C(C)C(=O)Nc1ccc(NC(C)=O)cc1)CC2 (centres undefined) | n | n | n | n
CCCCCC(=O)N1CCN(CCN=CC2=C(O)CC(c3ccc(OC)c(OC)c3)CC2=O)CC1 (centres undefined) | 165 | n | n | n
c1ccc(-c2csc(N3CCN(c4ccccn4)CC3)n2)cc1 | n | 41 | n | n
COc1cccc(OCC(=O)N(Cc2nc(-c3ccc(Cl)cc3)no2)C(C)C)c1 | n | 53.7 | n | n
O=C(NC(=S)NCC1CCCO1)c1ccc([N+](=O)[O-])cc1 (centres undefined) | n | x | x | n
